Measured values from ChEMBL document CHEMBL5247578, “Effective synthesis of benzimidazoles-imidazo[1,2-a]pyrazine conjugates: A comparative study of mono-and bis-benzimidazoles for antitumor activity” (Eur J Med Chem, 2019).

Tests used:
[1] = n-Octanol/phosphate buffer partition coefficient, logP of the compound at pH 7.4 incubated for 85 mins by shake-flask method; assay type: physicochemical
How it was run: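 Octanol–water partition by shake-flask: n-octanol with 0.15 M phosphate buffer pH 7.4 at 10:1 volumes. Buffer-phase absorbance read before mixing, then shaken 50 min and centrifuged at 2500 rpm for 35 min. Buffer absorbance read again; P = (Ai−Af)/Af × Vw/Vo.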

RPMI-8226 = assay: Antiproliferative activity against human RPMI-8226 cells assessed as cell growth inhibition at 10 uM incubated for 48 hrs by sulforhodamine B assay relative to control; assay type: functional
How it was run: (§1)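 NCI-60 single-dose screen at 10^-5 M. Cells grown in RPMI 1640 with 5% FBS and 2 mM L-glutamine, plated at 5,000–40,000 cells/well, and preincubated 24 h. Drug (DMSO stock) added and incubated 48 h at 37 °C, 5% CO2. Adherent cells fixed with cold TCA, stained with 0.4% SRB in 1% acetic acid, dye solubilized in 10 mM trizma base, A515 read. Percent growth taken against time-zero and untreated control.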

SNB-19 = assay: Antiproliferative activity against human SNB-19 cells assessed as cell growth inhibition at 10 uM incubated for 48 hrs by sulforhodamine B assay relative to control; assay type: functional; how it was run: as §1
SR = assay: Antiproliferative activity against human SR cells assessed as cell growth inhibition at 10 uM incubated for 48 hrs by sulforhodamine B assay relative to control; assay type: functional; how it was run: as §1
SF-268 = assay: Antiproliferative activity against human SF-268 cells assessed as cell growth inhibition at 10 uM incubated for 48 hrs by sulforhodamine B assay relative to control; assay type: functional; how it was run: as §1
HOP-92 = assay: Antiproliferative activity against human HOP-92 cells assessed as cell growth inhibition at 10 uM incubated for 48 hrs by sulforhodamine B assay relative to control; assay type: functional
How it was run: (§2)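 NCI-60 one-dose prescreen at 10^-5 M. Cells grown in RPMI 1640 with 5% FBS and 2 mM glutamine, preincubated 24 h, then exposed 48 h at 37 °C. Adherent lines TCA-fixed, SRB-stained, A515 read. Growth percent relative to time-zero and control; negative values mean cell kill.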

NCI-H460 = assay: Antiproliferative activity against human NCI-H460 cells assessed as cell growth inhibition at 10 uM incubated for 48 hrs by sulforhodamine B assay relative to control; assay type: functional; how it was run: as §1
SNB-75 = assay: Antiproliferative activity against human SNB-75 cells assessed as cell growth inhibition at 10 uM incubated for 48 hrs by sulforhodamine B assay relative to control; assay type: functional; how it was run: as §1
OVCAR-8 = assay: Antiproliferative activity against human OVCAR-8 cells assessed as cell growth inhibition at 10 uM incubated for 48 hrs by sulforhodamine B assay relative to control; assay type: functional; how it was run: as §1
UACC-62 = assay: Antiproliferative activity against human UACC-62 cells assessed as cell growth inhibition at 10 uM incubated for 48 hrs by sulforhodamine B assay relative to control; assay type: functional; how it was run: as §1
EKVX = assay: Antiproliferative activity against human EKVX cells assessed as cell growth inhibition at 10 uM incubated for 48 hrs by sulforhodamine B assay relative to control; assay type: functional; how it was run: as §2
KM12 = assay: Antiproliferative activity against human KM12 cells assessed as cell growth inhibition at 10 uM incubated for 48 hrs by sulforhodamine B assay relative to control; assay type: functional; how it was run: as §1
ACHN = assay: Antiproliferative activity against human ACHN cells assessed as cell growth inhibition at 10 uM incubated for 48 hrs by sulforhodamine B assay relative to control; assay type: functional
How it was run: (§3)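 Single-dose NCI-60 prescreen at 10^-5 M. Cells in RPMI 1640 with 5% FBS and 2 mM L-glutamine, seeded 5,000–40,000 cells/well with 24 h preincubation, then drug exposure for 48 h at 37 °C under 5% CO2. Growth read by SRB staining of TCA-fixed cells at 515 nm against time-zero and untreated controls. Negative growth values denote cell kill.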

UO-31 = assay: Antiproliferative activity against human UO-31 cells assessed as cell growth inhibition at 10 uM incubated for 48 hrs by sulforhodamine B assay relative to control; assay type: functional; how it was run: as §1
SK-MEL-5 = assay: Antiproliferative activity against human SK-MEL-5 cells assessed as cell growth inhibition at 10 uM incubated for 48 hrs by sulforhodamine B assay relative to control; assay type: functional; how it was run: as §1
NCI-H322M = assay: Antiproliferative activity against human NCI-H322M cells assessed as cell growth inhibition at 10 uM incubated for 48 hrs by sulforhodamine B assay relative to control; assay type: functional; how it was run: as §1
U-251 = assay: Antiproliferative activity against human U-251 cells assessed as cell growth inhibition at 10 uM incubated for 48 hrs by sulforhodamine B assay relative to control; assay type: functional; how it was run: as §1
NCI-H226 = assay: Antiproliferative activity against human NCI-H226 cells assessed as cell growth inhibition at 10 uM incubated for 48 hrs by sulforhodamine B assay relative to control; assay type: functional; how it was run: as §1
NCI-H522 = assay: Antiproliferative activity against human NCI-H522 cells assessed as cell growth inhibition at 10 uM incubated for 48 hrs by sulforhodamine B assay relative to control; assay type: functional; how it was run: as §1
HT-29 = assay: Antiproliferative activity against human HT-29 cells assessed as cell growth inhibition at 10 uM incubated for 48 hrs by sulforhodamine B assay relative to control; assay type: functional; how it was run: as §1
A549 = assay: Antiproliferative activity against human A549 cells assessed as cell growth inhibition at 10 uM incubated for 48 hrs by sulforhodamine B assay relative to control; assay type: functional; how it was run: as §3
MOLT-4 = assay: Antiproliferative activity against human MOLT-4 cells assessed as cell growth inhibition at 10 uM incubated for 48 hrs by sulforhodamine B assay relative to control; assay type: functional; how it was run: as §1
MCF7 = assay: Antiproliferative activity against human MCF7 cells assessed as cell growth inhibition at 10 uM incubated for 48 hrs by sulforhodamine B assay relative to control; assay type: functional; how it was run: as §1
HCT-116 = assay: Antiproliferative activity against human HCT-116 cells assessed as cell growth inhibition at 10 uM incubated for 48 hrs by sulforhodamine B assay relative to control; assay type: functional; how it was run: as §2
T47D = assay: Antiproliferative activity against human T47D cells assessed as cell growth inhibition at 10 uM incubated for 48 hrs by sulforhodamine B assay relative to control; assay type: functional; how it was run: as §1
HL-60 = assay: Antiproliferative activity against human HL-60 cells assessed as cell growth inhibition at 10 uM incubated for 48 hrs by sulforhodamine B assay relative to control; assay type: functional; how it was run: as §2
MDA-MB-231 = assay: Antiproliferative activity against human MDA-MB-231 cells assessed as cell growth inhibition at 10 uM incubated for 48 hrs by sulforhodamine B assay relative to control; assay type: functional; how it was run: as §1
CCRF-CEM = assay: Antiproliferative activity against human CCRF-CEM cells assessed as cell growth inhibition at 10 uM incubated for 48 hrs by sulforhodamine B assay relative to control; assay type: functional; how it was run: as §3
PC-3 = assay: Antiproliferative activity against human PC-3 cells assessed as cell growth inhibition at 10 uM incubated for 48 hrs by sulforhodamine B assay relative to control; assay type: functional; how it was run: as §1
HCT-15 = assay: Antiproliferative activity against human HCT-15 cells assessed as cell growth inhibition at 10 uM incubated for 48 hrs by sulforhodamine B assay relative to control; assay type: functional; how it was run: as §2
K562 = assay: Antiproliferative activity against human K562 cells assessed as cell growth inhibition at 10 uM incubated for 48 hrs by sulforhodamine B assay relative to control; assay type: functional; how it was run: as §1
LOX IMVI = assay: Antiproliferative activity against human LOX IMVI cells assessed as cell growth inhibition at 10 uM incubated for 48 hrs by sulforhodamine B assay relative to control; assay type: functional; how it was run: as §1
SN12C = assay: Antiproliferative activity against human SN12C cells assessed as cell growth inhibition at 10 uM incubated for 48 hrs by sulforhodamine B assay relative to control; assay type: functional; how it was run: as §1

CCc1ccc(-c2cn3ccnc3c(-c3ccc4ncn(C5CCCCC5)c4c3)n2)cc1 gave a logD at 1.417 h [1] of 1.66.
FC(F)(F)c1cccc(-c2cn3ccnc3c(-c3ccc4ncn(C5CCCCC5)c4c3)n2)c1 gave an inhibition at 10 µM (RPMI-8226) of 32.1%, an inhibition at 10 µM (SNB-19) of 2.24% and an inhibition at 10 µM (SR) of 15.6%. For the same molecule, the inhibition at 10 µM (SF-268) was 3.3%, the inhibition at 10 µM (HOP-92) was 8.38% and the inhibition at 10 µM (NCI-H460) was 4.38%. The inhibition at 10 µM (SNB-75) was 4.58%, the inhibition at 10 µM (OVCAR-8) was 10.1% and the inhibition at 10 µM (UACC-62) was 4.33%. The inhibition at 10 µM (EKVX) was 4.79%, the inhibition at 10 µM (KM12) was 1.25% and the inhibition at 10 µM (ACHN) was 0.3%. The inhibition at 10 µM (UO-31) was 22.5%, the inhibition at 10 µM (SK-MEL-5) was 4.32% and the inhibition at 10 µM (NCI-H322M) was 5.83%. It also gave an inhibition at 10 µM (U-251) of 5.93%, an inhibition at 10 µM (NCI-H226) of 1.55% and an inhibition at 10 µM (NCI-H522) of 10.7%. The inhibition at 10 µM (HT-29) was 6.41%, the inhibition at 10 µM (A549) was 5.15% and the inhibition at 10 µM (MOLT-4) was 32.9%. For the same molecule, the inhibition at 10 µM (MCF7) was 19.9%, the inhibition at 10 µM (HCT-116) was 17.6% and the inhibition at 10 µM (T47D) was 52.1%. It also gave an inhibition at 10 µM (HL-60) of 1.06%, an inhibition at 10 µM (MDA-MB-231) of 21.8% and an inhibition at 10 µM (CCRF-CEM) of 27.3%. The logD at 1.417 h [1] was 1.72, the inhibition at 10 µM (PC-3) was 36.5% and the inhibition at 10 µM (HCT-15) was 0.36%. For the same molecule, the inhibition at 10 µM (K562) was 21.5%, the inhibition at 10 µM (LOX IMVI) was 3.45% and the inhibition at 10 µM (SN12C) was 8.3%.
Cc1cccc(-c2cn3ccnc3c(-c3ccc4ncn(C5CCCCC5)c4c3)n2)c1 showed a logD at 1.417 h [1] of 1.87.
